Laboratory results from ChEMBL document CHEMBL1128281 (J Med Chem, 1995).

Target: Serotonin 2 (5-HT2) receptor (Rattus norvegicus, UniProt P30994+P08909+P14842)
Experiment: Affinity for 5-hydroxytryptamine 2 receptor binding sites by its ability to displace [3H]spiperone from rat frontal cortex.

SMILES | IC50 [nM]
COc1cc(C(C)=O)ccc1OCCCCN1CCC(c2noc3cc(Cl)ccc23)CC1 | 143
CC(=O)c1ccc2c(c1)OCC(CCN1CCC(c3noc4cc(F)ccc34)CC1)O2 (stereo not given) | 91
COc1cc(C(C)=O)ccc1OCCCN1CCC(c2noc3ccc(F)cc23)CC1 | 122
COc1ccc(N)cc1OCCCN1CCC(c2noc3cc(F)ccc23)CC1 | 2
CNc1ccccc1OCCCN1CCC(c2noc3cc(F)ccc23)CC1 | 17
COc1cc(C(N)=O)ccc1OCCCN1CCC(c2noc3cc(F)ccc23)CC1 | 0.9
COc1cc(C(C)=O)ccc1OCCN1CCC(c2noc3cc(F)ccc23)CC1 | 67
COc1ccccc1OCCCN1CCC(c2noc3cc(F)ccc23)CC1 | 5.2
COc1cc(/C(C)=N\N)ccc1OCCCN1CCC(c2noc3cc(F)ccc23)CC1 | 20

Results, then the molecule that gave them:

IC50 [nM] | SMILES
53 | CC(O)c1ccc(OCCCN2CCC(c3noc4cc(F)ccc34)CC2)c(O)c1 (stereo not given)
5.5 | CC(=O)c1ccc(OCCCN2CCC(c3noc4cc(F)ccc34)CC2)cc1
89 | CCCCC(=O)c1ccc(OCCCN2CCC(c3noc4cc(F)ccc34)CC2)c(OC)c1
41 | COc1cc(C(C)=O)ccc1SCCCN1CCC(c2noc3cc(F)ccc23)CC1
0.7 | COc1cc(/C(C)=N\O)ccc1OCCCN1CCC(c2noc3cc(F)ccc23)CC1
49 | COc1cc(Br)ccc1OCCCN1CCC(c2noc3cc(F)ccc23)CC1
< 10 | COc1cc2c(cc1OCCCN1CCC(c3noc4cc(F)ccc34)CC1)CCCC2=O
3.8 | CCOc1cc(C(C)=O)ccc1OCCCN1CCC(c2noc3cc(F)ccc23)CC1
3.8 | COc1ccc(NC(C)=O)cc1OCCCN1CCC(c2noc3cc(F)ccc23)CC1
18 | COc1cc(C(C)=O)ccc1NCCCN1CCC(c2noc3cc(F)ccc23)CC1
23 | COc1cc(OCCCN2CCC(c3noc4cc(F)ccc34)CC2)ccc1C(C)=O
38 | COc1cc(C(=O)C(F)(F)F)ccc1OCCCN1CCC(c2noc3cc(F)ccc23)CC1
4.9 | COc1cc(C(C)=O)ccc1OCCCN1CCC(c2noc3cc(Cl)ccc23)CC1

Species on record: Mus musculus
Experiment: Ability to inhibit apomorphine-induced climbing behavior in mice.
Assay type: functional
Outline: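 Male CD-1 mice (18–30 g) were adapted for 1 h in wire-mesh cages, 8 per dose group. Distilled water or drug was given ip 30 or 60 min before apomorphine 1.5 mg/kg sc.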

SMILES | ED50 [mg/kg]
CC(=O)c1ccc(OCCCN2CCC(c3noc4cc(F)ccc34)CC2)c(C)c1 | 0.25
COc1cc(C(C)=O)ccc1OCCCCN1CCC(c2noc3cc(Cl)ccc23)CC1 | 2.4
CC(O)c1ccc(OCCCN2CCC(c3noc4cc(F)ccc34)CC2)c(O)c1 (stereo not given) | 0.058
CC(=O)c1ccc2c(c1)OCC(CCN1CCC(c3noc4cc(F)ccc34)CC1)O2 (stereo not given) | 13.7
COc1cc(C(C)=O)ccc1OCCCN1CCC(c2noc3ccc(F)cc23)CC1 | 5.2
COc1ccc(N)cc1OCCCN1CCC(c2noc3cc(F)ccc23)CC1 | 0.16
CC(=O)c1ccc(OCCCN2CCC(c3noc4cc(F)ccc34)CC2)cc1 | 0.84
Nc1ccccc1OCCCN1CCC(c2noc3cc(F)ccc23)CC1 | 0.42
CCCCC(=O)c1ccc(OCCCN2CCC(c3noc4cc(F)ccc34)CC2)c(OC)c1 | 0.78
CNc1ccccc1OCCCN1CCC(c2noc3cc(F)ccc23)CC1 | 0.81
COc1cc(C(C)=O)ccc1SCCCN1CCC(c2noc3cc(F)ccc23)CC1 | 2
COc1cc(C(N)=O)ccc1OCCCN1CCC(c2noc3cc(F)ccc23)CC1 | 1.6
COc1cc(C(C)=O)ccc1OCCN1CCC(c2noc3cc(F)ccc23)CC1 | 5.3
COc1cc(/C(C)=N\O)ccc1OCCCN1CCC(c2noc3cc(F)ccc23)CC1 | 1.1
COc1ccccc1OCCCN1CCC(c2noc3cc(F)ccc23)CC1 | 0.48
COc1cc(Br)ccc1OCCCN1CCC(c2noc3cc(F)ccc23)CC1 | 1.6
COc1cc2c(cc1OCCCN1CCC(c3noc4cc(F)ccc34)CC1)CCCC2=O | 2.3
CCOc1cc(C(C)=O)ccc1OCCCN1CCC(c2noc3cc(F)ccc23)CC1 | 0.56
COc1ccc(NC(C)=O)cc1OCCCN1CCC(c2noc3cc(F)ccc23)CC1 | 0.6
COc1cc(C(C)=O)ccc1NCCCN1CCC(c2noc3cc(F)ccc23)CC1 | 0.26
COc1cc(/C(C)=N\N)ccc1OCCCN1CCC(c2noc3cc(F)ccc23)CC1 | 0.64
COc1cc(OCCCN2CCC(c3noc4cc(F)ccc34)CC2)ccc1C(C)=O | 0.28
COc1cc(C(=O)C(F)(F)F)ccc1OCCCN1CCC(c2noc3cc(F)ccc23)CC1 | 2.2
COc1cc(C(C)=O)ccc1OCCCN1CCC(c2noc3cc(Cl)ccc23)CC1 | 3.3

Species on record: Rattus norvegicus
Experiment: Ability to block apomorphine-induced stereotypy in rats.
Assay type: functional
Outline: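 Male Wistar rats (150–250 g), 6–10 per dose group, given distilled water or test drug ip; apomorphine 1.5 mg/kg sc 50 min later. Rats were placed singly in cages and scored 10 min afterwards for continuous stereotyped licking or sniffing. Inhibition was the number of animals protected versus controls. ED50 was obtained by probit analysis.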

SMILES | ED50 [mg/kg]
CC(=O)c1ccc(OCCCN2CCC(c3noc4cc(F)ccc34)CC2)c(C)c1 | 31.4
COc1cc(C(C)=O)ccc1OCCCCN1CCC(c2noc3cc(Cl)ccc23)CC1 | 9.7
CC(O)c1ccc(OCCCN2CCC(c3noc4cc(F)ccc34)CC2)c(O)c1 (stereo not given) | 3.6
CC(=O)c1ccc2c(c1)OCC(CCN1CCC(c3noc4cc(F)ccc34)CC1)O2 (stereo not given) | > 80
COc1cc(C(C)=O)ccc1OCCCN1CCC(c2noc3ccc(F)cc23)CC1 | > 80
COc1ccc(N)cc1OCCCN1CCC(c2noc3cc(F)ccc23)CC1 | 13
CC(=O)c1ccc(OCCCN2CCC(c3noc4cc(F)ccc34)CC2)cc1 | 5.7
Nc1ccccc1OCCCN1CCC(c2noc3cc(F)ccc23)CC1 | 5.5
CCCCC(=O)c1ccc(OCCCN2CCC(c3noc4cc(F)ccc34)CC2)c(OC)c1 | 16.9
CNc1ccccc1OCCCN1CCC(c2noc3cc(F)ccc23)CC1 | 22.3
COc1cc(C(C)=O)ccc1SCCCN1CCC(c2noc3cc(F)ccc23)CC1 | 13.6
COc1cc(C(N)=O)ccc1OCCCN1CCC(c2noc3cc(F)ccc23)CC1 | 22.7
COc1cc(C(C)=O)ccc1OCCN1CCC(c2noc3cc(F)ccc23)CC1 | > 80
COc1cc(/C(C)=N\O)ccc1OCCCN1CCC(c2noc3cc(F)ccc23)CC1 | > 80
COc1ccccc1OCCCN1CCC(c2noc3cc(F)ccc23)CC1 | 9.7
COc1cc(Br)ccc1OCCCN1CCC(c2noc3cc(F)ccc23)CC1 | 15.3
COc1cc2c(cc1OCCCN1CCC(c3noc4cc(F)ccc34)CC1)CCCC2=O | 25
CCOc1cc(C(C)=O)ccc1OCCCN1CCC(c2noc3cc(F)ccc23)CC1 | 14.5
COc1ccc(NC(C)=O)cc1OCCCN1CCC(c2noc3cc(F)ccc23)CC1 | 30.1
COc1cc(C(C)=O)ccc1NCCCN1CCC(c2noc3cc(F)ccc23)CC1 | 9.3
COc1cc(/C(C)=N\N)ccc1OCCCN1CCC(c2noc3cc(F)ccc23)CC1 | 17.4
COc1cc(OCCCN2CCC(c3noc4cc(F)ccc34)CC2)ccc1C(C)=O | 8.2
COc1cc(C(=O)C(F)(F)F)ccc1OCCCN1CCC(c2noc3cc(F)ccc23)CC1 | > 20
COc1cc(C(C)=O)ccc1OCCCN1CCC(c2noc3cc(Cl)ccc23)CC1 | > 80
